The values below come from ChEMBL document CHEMBL3808276, “Identification of Adenine and Benzimidazole Nucleosides as Potent Human Concentrative Nucleoside Transporter 2 Inhibitors: Potential Treatment for Hyperuricemia and Gout” (J Med Chem, 2016).

Usually IC50 stands for the midpoint of a concentration-inhibition curve. By solubility is commonly meant the concentration that dissolves in the medium under given conditions. Broadly, the clearance is the rate of elimination divided by the concentration. For orientation: half-life means the time in which the quantity being followed falls by half. Usually AUC(0-inf) stands for total exposure, with the tail of the curve extrapolated. A word on the Cmax: it is the peak of the concentration-time curve. By Tmax is commonly meant the time from dosing to the highest level. As a reminder, the bioavailability is dose-corrected exposure relative to a reference, in per cent.

≈ marks a conversion by molar mass, not a printed value. Calls of active or inactive are those of the source. The rule behind the calls is not given here.

The target of data set [1] is T1, Sodium/nucleoside cotransporter 2 (Homo sapiens, UniProt O43868).
T1 sequence (O43868 whole entry): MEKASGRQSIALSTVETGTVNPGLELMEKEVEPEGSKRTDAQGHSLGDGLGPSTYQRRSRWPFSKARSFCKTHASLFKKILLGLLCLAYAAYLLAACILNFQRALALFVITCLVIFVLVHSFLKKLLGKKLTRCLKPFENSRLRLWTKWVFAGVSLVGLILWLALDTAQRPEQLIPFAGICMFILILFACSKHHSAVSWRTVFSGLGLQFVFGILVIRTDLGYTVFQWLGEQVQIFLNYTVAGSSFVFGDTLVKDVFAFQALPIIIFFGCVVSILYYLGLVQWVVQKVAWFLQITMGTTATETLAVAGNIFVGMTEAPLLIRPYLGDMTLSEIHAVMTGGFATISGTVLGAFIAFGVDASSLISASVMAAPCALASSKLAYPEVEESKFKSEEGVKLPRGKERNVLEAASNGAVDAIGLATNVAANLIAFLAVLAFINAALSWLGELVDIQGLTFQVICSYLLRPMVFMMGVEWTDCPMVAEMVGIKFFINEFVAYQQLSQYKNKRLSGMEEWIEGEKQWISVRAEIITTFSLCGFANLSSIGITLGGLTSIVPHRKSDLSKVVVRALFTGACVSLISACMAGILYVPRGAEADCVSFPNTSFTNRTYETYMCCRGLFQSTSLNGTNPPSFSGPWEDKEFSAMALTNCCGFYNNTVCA
Put plainly: Inhibition of human CNT2 expressed in African green monkey COS7 cells assessed as reduction of [14C]-inosine uptake by liquid scintillation counting analysis. The data set is classed as cell-based, COS-7. In short, it runs like this:
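COS-7 cells transiently transfected with hCNT2 in pCI-neo, assayed after 2 days. Pretreated in Na+-free choline buffer, 37 °C, 2×10 min. Uptake of 10 µM [14C]inosine for 30 min at 37 °C with 10 µM NBMPR, ±Na+, pH 7.4. Na+-dependent uptake set as 100%; lysate counted by scintillation. IC50 by nonlinear regression, ≥3 experiments; top concentration 100 µM.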

Data set [2] is described as follows: Solubility of compound in JP2 at pH 6.8 after 1 hr at 37 degC. The data set is classed as physicochemical. Particulars: JP2, pH 6.8. In short, it runs like this: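 Solubility measured in JP2, a 1:1 mix of pH 6.8 phosphate buffer and water, after incubation for 1 h at 37 °C.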
In data set [3] the target is T2, Sodium/nucleoside cotransporter 2 (Rattus norvegicus, UniProt Q62773).
T2 sequence (Q62773 whole entry): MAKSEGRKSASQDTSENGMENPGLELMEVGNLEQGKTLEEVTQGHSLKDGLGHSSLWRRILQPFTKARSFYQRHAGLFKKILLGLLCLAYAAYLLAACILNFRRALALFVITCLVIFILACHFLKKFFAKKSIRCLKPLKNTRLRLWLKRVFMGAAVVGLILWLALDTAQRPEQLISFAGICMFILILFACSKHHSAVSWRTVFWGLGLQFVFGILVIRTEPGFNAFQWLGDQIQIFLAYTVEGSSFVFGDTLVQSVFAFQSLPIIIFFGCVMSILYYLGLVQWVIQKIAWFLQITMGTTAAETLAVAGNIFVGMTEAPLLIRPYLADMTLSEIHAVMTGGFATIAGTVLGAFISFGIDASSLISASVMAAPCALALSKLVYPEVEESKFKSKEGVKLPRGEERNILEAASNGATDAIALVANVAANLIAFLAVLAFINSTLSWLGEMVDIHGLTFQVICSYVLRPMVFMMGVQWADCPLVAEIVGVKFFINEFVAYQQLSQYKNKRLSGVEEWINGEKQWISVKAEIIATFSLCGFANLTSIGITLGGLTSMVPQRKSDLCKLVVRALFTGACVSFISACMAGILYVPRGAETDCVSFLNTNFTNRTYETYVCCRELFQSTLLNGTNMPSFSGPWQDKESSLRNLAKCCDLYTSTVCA
As to the kind of experiment: Inhibition of rat CNT2 expressed in African green monkey COS7 cells assessed as reduction of [14C]-inosine uptake by liquid scintillation counting analysis. The data set is classed as cell-based, COS-7. In short, it runs like this:
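rCNT2 transiently expressed in COS-7 cells, used 2 days post-transfection. 10 µM [14C]inosine uptake at 37 °C for 30 min in the presence of 10 µM NBMPR. Uptake run with Na+ or with choline replacing Na+, pH 7.4; the Na+-dependent difference defined 100% transport. Scintillation read-out; IC50 by nonlinear regression, ≥3 independent runs.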

The test system of data set [4] is Rattus norvegicus. Put plainly: Suppression of adenosine/inosine/guanosine mixture-induced elevation of uric acid level in potassium oxonate-treated Sprague-Dawley rat plasma at 50 mg/kg, po measured after 1 hr by phosphotungstic acid method. The data set is classed as functional. In short, it runs like this: (§1)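 Male SD rats, 5 weeks old, fasted overnight, given potassium oxonate 100 mg/kg sc. After 1 h, a purine mix (adenosine:inosine:guanosine 1:1:1, 50 mg/kg) was given orally together with the test compound (50, or 0.1–10 mg/kg). Aortic blood taken 1 h later under anesthesia; plasma uric acid measured by phosphotungstic acid method. Mean ± SEM; Student's t or Dunnett's test.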

Data set [5] deals with Rattus norvegicus. Put plainly: Suppression of adenosine/inosine/guanosine mixture-induced elevation of uric acid level in potassium oxonate-treated Sprague-Dawley rat plasma at 1 to 10 mg/kg, po measured after 1 hr by phosphotungstic acid method. Type of data set: functional, organism-based. In short, it runs like this: as §1
Data set [6] is described as follows: Clearance in Sprague-Dawley rat at 1 mg/kg, iv by LC/MS analysis. Type of data set: ADME, organism-based. As to conditions: in vivo. Put shortly:
(§2)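 Male SD rats, 6 weeks old, fasted 16 h; 1.0 mg/mL/kg tail-vein bolus in dimethylacetamide/5% glucose (1:1 v/v). Jugular blood at 2 min and 0.25–24 h. Plasma deproteinized with acetonitrile plus warfarin internal standard, then LC/MS. Noncompartmental analysis; CLtot, Vdss and t1/2 derived from the iv data.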

The nature of data set [7]: Volume of distribution at steady state in Sprague-Dawley rat at 1 mg/kg, iv by LC/MS analysis. Type of data set: ADME, organism-based. As to conditions: in vivo, read-out: Vdss. Put shortly:
as §2

The nature of data set [8]: Half life in Sprague-Dawley rat at 1 mg/kg, iv by LC/MS analysis. The data set is classed as ADME, organism-based. Particulars: in vivo. In short, it runs like this: as §2
Data set [9] is described as follows: AUC (0 to infinity) in Sprague-Dawley rat at 1 mg/kg, iv by LC/MS analysis. The data set is classed as ADME, organism-based. More on the design: dose 1 mg/kg, route intravenous, time infinity. As to conditions: in vivo. Put shortly:
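Male SD rats (6 weeks old, fasted 16 h) received a tail-vein bolus of 1.0 mg/mL/kg in dimethylacetamide/5% glucose (1:1 v/v). Heparinized jugular blood was drawn at 2 min and 0.25, 1, 2, 4, 6, 8 and 24 h. Plasma was acetonitrile-deproteinized with warfarin internal standard and run by gradient LC on a C18 column, calibrated 1-5000 ng/mL. AUC came from noncompartmental analysis.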

The nature of data set [10]: Cmax in Sprague-Dawley rat at 10 mg/kg, po by LC/MS analysis. Type of data set: ADME, organism-based. More on the design: dose 10 mg/kg, route oral. As to conditions: in vivo. In short, it runs like this: (§3)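 Male SD rats, 6 weeks old, fasted 16 h; oral dose 10 mg/5 mL/kg as a suspension in 0.5% sodium carboxymethylcellulose. Jugular blood at 0.25, 0.5, 1, 2, 4, 6, 8 and 24 h. Acetonitrile-deproteinized plasma with warfarin internal standard analysed by LC/MS. Parameters from noncompartmental analysis.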

Data set [11] is described as follows: Tmax in Sprague-Dawley rat at 10 mg/kg, po by LC/MS analysis. As to conditions: in vivo. The data set is classed as ADME, organism-based. In short, it runs like this:
as §3

The nature of data set [12]: AUC (0 to infinity) in Sprague-Dawley rat at 10 mg/kg, po by LC/MS analysis. Type of data set: ADME, organism-based. More on the design: dose 10 mg/kg, route oral, time infinity. As to conditions: in vivo. In short, it runs like this:
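Fasted (16 h) 6-week-old male SD rats were dosed orally at 10 mg/5 mL/kg as a suspension in 0.5% sodium carboxymethylcellulose. Heparinized jugular blood was sampled at 0.25, 0.5, 1, 2, 4, 6, 8 and 24 h. Plasma was deproteinized with acetonitrile plus warfarin internal standard and quantified by gradient C18 LC against a 1-5000 ng/mL standard curve. AUC was derived noncompartmentally.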

Data set [13] in a line: Oral bioavailability in Sprague-Dawley rat at 10 mg/kg by LC/MS analysis. Type of data set: ADME, organism-based. Particulars: in vivo. In short, it runs like this:
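Oral F in fasted male SD rats from noncompartmental AUCs. Oral arm: 10 mg/kg suspended in 0.5% CMC-Na. IV arm: 1.0 mg/kg in dimethylacetamide/5% glucose. F = (AUCpo/AUCiv)×(dose iv/dose po)×100. Plasma measured by LC/MS.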

In the case of `Nc1ncnc2c1nc(NCc1ccc(-c3ccccc3)c(OCCCCO)c1)n2[C@@H]1O[C@H](CO)[C@@H](O)[C@H]1O`, the figures for the half-maximal inhibitory concentration (IC50) in data set [1] and in data set [3] were 940 nM and 38000 nM, respectively. The solubility at 1 h in data set [2] is 190 µg/mL (≈ 354 µM). The Activity with Rattus norvegicus [4] was 42%.
Consider `OCCCCOc1cc(CNc2nc3ccccc3n2[C@@H]2O[C@H](CO)[C@@H](O)[C@H]2O)ccc1-c1ccccc1`, for which the IC50 came out at 62 nM in data set [1] and 1500 nM in data set [3]. Moreover, in [2], the concentration in solution (solubility at 1 h) came to 120 µg/mL (≈ 231 µM). Besides, the result with Rattus norvegicus [5] was Active. Besides, in data set [6], the clearance was 6.57 mL/min/kg. Also, the Vd in data set [7] stood at 0.117 L/kg. For the same compound, the half-life in data set [8] is 1.7 h. For the same compound, the AUC(0-inf) in [9] was 5 µM·h; in data set [12], 0.25 µM·h. The compound further came in with a maximum concentration (Cmax) in data set [10] of 110 nM. Moreover, the time of peak concentration (Tmax) in data set [11] stood at 0.83 h. The bioavailability in [13] turned out to be 0.51%.
